Experimental data taken from ChEMBL document CHEMBL3124871, “Synthesis and pharmacological characterization of 1-benzyl-4-aminoindole-based thyroid hormone receptor β agonists” (Bioorg Med Chem, 2014).

Legend:
Rattus norvegicus [1] = experiment: Reduction in plasma free cholesterol in cholesterol-fed Sprague-Dawley rat at 6 mg/kg/day, po qd for 1 week measured 3 to 6 hrs post last dose (reference value: 36 +/- 9 mg/dl); type: functional
[2] = biological target: T1, Thyroid hormone receptor alpha (Homo sapiens, UniProt P10827); experiment: Displacement of [125I]-Triiodothyronine from human recombinant TRalpha1 ligand binding domain after 2 to 3 hrs by beta counting
T1 sequence (P10827 whole entry): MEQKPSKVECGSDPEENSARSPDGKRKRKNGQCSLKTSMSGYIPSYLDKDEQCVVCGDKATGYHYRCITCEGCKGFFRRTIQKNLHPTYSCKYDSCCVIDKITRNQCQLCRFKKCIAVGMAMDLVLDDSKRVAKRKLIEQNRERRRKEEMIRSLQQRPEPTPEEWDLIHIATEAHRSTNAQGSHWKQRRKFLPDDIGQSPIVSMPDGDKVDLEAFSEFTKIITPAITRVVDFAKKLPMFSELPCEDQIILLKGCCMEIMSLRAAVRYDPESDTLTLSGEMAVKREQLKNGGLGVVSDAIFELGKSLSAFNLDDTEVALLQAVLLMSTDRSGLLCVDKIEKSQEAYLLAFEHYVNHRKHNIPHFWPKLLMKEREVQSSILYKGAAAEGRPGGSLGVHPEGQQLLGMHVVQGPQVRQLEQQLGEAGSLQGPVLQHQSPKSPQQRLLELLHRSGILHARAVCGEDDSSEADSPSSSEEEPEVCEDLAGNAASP

Rattus norvegicus [3] = experiment: Toxicity in cholesterol-fed Sprague-Dawley rat assessed as total T4 level at 6 mg/kg/day, po qd for 1 week measured 3 to 6 hrs post last dose (reference value: 3.8 +/- 0.9 ug/dl); type: organism-based; parameters: route oral; conditions: in vivo
Rattus norvegicus [4] = experiment: Reduction in plasma HDL-cholesterol in cholesterol-fed Sprague-Dawley rat at 6 mg/kg/day, po qd for 1 week measured 3 to 6 hrs post last dose (reference value: 22 +/- 6 mg/dl); type: functional
[5] = biological target: T2, Thyroid hormone receptor beta (Homo sapiens, UniProt P10828); experiment: Agonist activity at human recombinant TRbeta1 transfected in CV-1 cells after 8 to 10 hrs by alkaline phosphatase reporter gene assay; type: cell-based
T2 sequence (P10828 whole entry): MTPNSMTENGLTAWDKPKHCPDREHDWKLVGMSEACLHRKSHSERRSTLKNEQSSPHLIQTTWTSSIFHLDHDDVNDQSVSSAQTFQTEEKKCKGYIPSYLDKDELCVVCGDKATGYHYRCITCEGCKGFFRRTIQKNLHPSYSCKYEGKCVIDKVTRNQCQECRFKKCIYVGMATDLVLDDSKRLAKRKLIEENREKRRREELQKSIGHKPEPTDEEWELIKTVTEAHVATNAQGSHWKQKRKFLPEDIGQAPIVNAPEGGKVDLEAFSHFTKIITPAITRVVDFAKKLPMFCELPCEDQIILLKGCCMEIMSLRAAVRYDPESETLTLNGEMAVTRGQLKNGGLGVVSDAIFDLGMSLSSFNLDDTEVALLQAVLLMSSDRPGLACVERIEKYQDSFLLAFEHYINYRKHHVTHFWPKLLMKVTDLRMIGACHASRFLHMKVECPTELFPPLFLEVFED

[6] = biological target: T2, Thyroid hormone receptor beta; experiment: Displacement of [125I]-Triiodothyronine from human recombinant TRbeta1 ligand binding domain after 2 to 3 hrs by beta counting
Rattus norvegicus [7] = experiment: Reduction in plasma triglyceride level in cholesterol-fed Sprague-Dawley rat at 6 mg/kg/day, po qd for 1 week measured 3 to 6 hrs post last dose (reference value: 62 +/- 25 mg/dl); type: functional
Rattus norvegicus [8] = experiment: Toxicity in cholesterol-fed Sprague-Dawley rat assessed as total T4 level at 150 mg/kg/day, po qd for 1 week measured 3 to 6 hrs post last dose (reference value: 3.8 +/- 0.9 ug/dl); type: organism-based; parameters: route oral; conditions: in vivo
Rattus norvegicus [9] = experiment: Toxicity in cholesterol-fed Sprague-Dawley rat assessed as heart rate at 6 mg/kg/day, po qd for 1 week measured 3 to 6 hrs post last dose (reference value: 383.0 +/- 26.7 bpm); type: organism-based; parameters: route oral; conditions: in vivo
Rattus norvegicus [10] = experiment: Reduction in plasma LDL-cholesterol in cholesterol-fed Sprague-Dawley rat at 6 mg/kg/day, po qd for 1 week measured 3 to 6 hrs post last dose (reference value: 51 +/- 15 mg/dl); type: functional
Rattus norvegicus [11] = experiment: Toxicity in cholesterol-fed Sprague-Dawley rat assessed as heart rate at 150 mg/kg/day, po qd for 1 week measured 3 to 6 hrs post last dose (reference value: 383.0 +/- 26.7 bpm); type: organism-based; parameters: route oral; conditions: in vivo
Rattus norvegicus [12] = experiment: Toxicity in cholesterol-fed Sprague-Dawley rat assessed as TSH level at 150 mg/kg/day, po qd for 1 week measured 3 to 6 hrs post last dose (reference value: 3.0 +/- 1.0 uIU/ml); type: organism-based; parameters: route oral; conditions: in vivo
HepG2 = experiment: Selectivity ratio of EC50 for human recombinant transfected in human HepG2 cells to EC50 for human recombinant TRbeta1 transfected in human HepG2; type: cell-based
Rattus norvegicus [13] = experiment: Toxicity in cholesterol-fed Sprague-Dawley rat assessed as heart weight at 6 mg/kg/day, po qd for 1 week measured 3 to 6 hrs post last dose (reference value: 1.14 +/- 0.12 g); type: organism-based; parameters: route oral; conditions: in vivo
Rattus norvegicus [14] = experiment: Toxicity in cholesterol-fed Sprague-Dawley rat assessed as heart weight at 150 mg/kg/day, po qd for 1 week measured 3 to 6 hrs post last dose (reference value: 1.14 +/- 0.12 g); type: organism-based; parameters: route oral; conditions: in vivo
Rattus norvegicus [15] = experiment: Toxicity in cholesterol-fed Sprague-Dawley rat assessed as TSH level at 6 mg/kg/day, po qd for 1 week measured 3 to 6 hrs post last dose (reference value: 3.0 +/- 1.0 uIU/ml); type: organism-based; parameters: route oral; conditions: in vivo
[16] = biological target: T2, Thyroid hormone receptor beta; experiment: Agonist activity at human recombinant TRbeta1 transfected in human HepG2 cells after 8 to 10 hrs by alkaline phosphatase reporter gene assay; type: cell-based
Rattus norvegicus [17] = experiment: Reduction in plasma total cholesterol in cholesterol-fed Sprague-Dawley rat at 6 mg/kg/day, po qd for 1 week measured 3 to 6 hrs post last dose (reference value: 190 +/- 49 mg/dl); type: functional
CV-1 = experiment: Selectivity ratio of EC50 for human recombinant transfected in CV-1 cells to EC50 for human recombinant TRbeta1 transfected in CV-1 cells; type: cell-based
Procedure, shortened: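 CV-1 monkey kidney cells grown in DMEM with 10% FBS for 24 h at 37 °C and 5% CO2. Transfected (FuGENE) with hTRα1 or hTRβ1 plus a SEAP reporter for 24 h, then exposed to T3 or test compound for 8-10 h. SEAP was read as A405 of p-nitrophenol (pH 9.8, 30 min, RT). EC50 was set against T3 max = 100%; mean of four experiments; α/β ratio of EC50s.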

Cc1ccc(NC(=O)CC(=O)O)c2ccn(Cc3ccc(O)c(C(C)C)c3)c12
Activity (Rattus norvegicus [1]): 15 mg/dL | IC50 [2]: 5200 nM | Activity (Rattus norvegicus [3]): 2.4 µg/dL | Activity (Rattus norvegicus [4]): 20 mg/dL | EC50 [5]: 3100 nM | IC50 [6]: 240 nM | Activity (Rattus norvegicus [7]): 27 mg/dL | Activity (Rattus norvegicus [8]): 1.9 µg/dL | Activity (Rattus norvegicus [9]): 401.8 bpm | Activity (Rattus norvegicus [10]): 20 mg/dL | Activity (Rattus norvegicus [11]): 424.3 bpm | Activity (Rattus norvegicus [12]): 1.3 uIU/ml | Ratio EC50 (HepG2): 7.2 | Activity (Rattus norvegicus [13]): 1.12 g | Activity (Rattus norvegicus [14]): 1.18 g | Activity (Rattus norvegicus [15]): 2.7 uIU/ml | EC50 [16]: 1300 nM | Activity (Rattus norvegicus [17]): 94 mg/dL | Ratio EC50 (CV-1): 3.4
